# Screening data (PubChem BioAssay)
# ABCB1 inh: inhibitors of human ABCB1 transporter, ABCG2 counter-screen | inhibition, % at 6.6 µM | P08183 | AID 1326 | actives 0.067% (n = 190,000) | CCRF-Adr cells, JC-1 efflux, flow cytometry; in the data active means inhibition above about 40%;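 further: 0% = vehicle and 100% = reference inhibitor; higher value means more JC-1 retained so stronger ABCB1 efflux block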
# bCat nuc transl: beta-catenin nuclear translocation modulation; nuclear translocation activity, % at 5 µM; actives 0.3% (n = 190,000); HeLa beta-catenin nuclear translocation, immunofluorescence imaging;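 active means nuclear translocation activity above 50% at 5 µM, with a well cell count of 50 or more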;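 further: per-cell ratio of nuclear to cytoplasmic median beta-catenin stain intensity; plate controls were DMSO negative control for no effect and GSK-3 inhibitor IX positive control for full effect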
#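 Test system: human HeLa cell line; Doses: 5 µM primary, 0.02–20 µM confirmation; Incubation: 24 h compound exposure, 37°C; Detection: beta-catenin immunofluorescence imaging with DAPI; Read-out: beta-catenin nuclear/cytoplasmic ratio, % activation.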
# Arbovirus anti: arbovirus infection inhibition; inhibition, % at 10 µM; AID 1251; arbovirus infection cell-based antiviral screen; actives 0.37% (n = 200,000); in the data active means inhibition above about 30%
# ABCG2 inh: inhibitors of human ABCG2 transporter, ABCB1 counter-screen | inhibition, % at 6.6 µM | IgMXP3 cells, JC-1 efflux, flow cytometry | AID 1325 | actives 0.1% (n = 190,000) | Q9UNQ0;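 active means inhibition above 80%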;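 further: 0% = DMSO and 100% = nicardipine control wells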
# Target sequence (Q9UNQ0 whole entry, looked up): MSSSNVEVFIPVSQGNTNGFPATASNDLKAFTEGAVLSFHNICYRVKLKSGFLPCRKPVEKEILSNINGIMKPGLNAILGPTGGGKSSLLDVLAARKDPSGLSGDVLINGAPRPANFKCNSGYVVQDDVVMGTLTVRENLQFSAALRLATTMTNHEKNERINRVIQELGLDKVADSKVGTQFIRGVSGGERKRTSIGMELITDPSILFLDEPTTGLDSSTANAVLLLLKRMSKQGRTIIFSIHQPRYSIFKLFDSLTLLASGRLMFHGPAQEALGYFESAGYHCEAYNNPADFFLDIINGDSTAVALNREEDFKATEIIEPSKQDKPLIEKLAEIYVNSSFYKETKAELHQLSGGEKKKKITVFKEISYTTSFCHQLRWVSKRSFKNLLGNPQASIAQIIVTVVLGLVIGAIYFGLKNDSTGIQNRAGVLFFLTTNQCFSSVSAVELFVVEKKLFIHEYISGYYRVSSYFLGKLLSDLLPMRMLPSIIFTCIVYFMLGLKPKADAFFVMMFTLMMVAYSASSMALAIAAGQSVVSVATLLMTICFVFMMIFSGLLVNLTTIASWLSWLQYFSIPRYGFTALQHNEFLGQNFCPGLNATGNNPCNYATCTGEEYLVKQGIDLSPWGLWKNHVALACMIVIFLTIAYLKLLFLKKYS
#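 Test system: IgMXP3 cells (ABCG2) mixed with DDAO far-red-labelled CCRF-Adr cells (ABCB1). Reagent: JC-1 transporter substrate. Compound dosing: single test compound dose, 6.6 µM final. Times: 10 min compound exposure, 25 °C. Detection: flow cytometry of retained JC-1 fluorescence. Read-out basis: efflux inhibition in percent versus controls. Controls: nicardipine and DMSO wells.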
# Autophagy HCS: autophagy modulation, high-content screen; calls only at 10 µM (by protocol); AID 463193; MEF GFP-LC3 puncta imaging; test concentration mostly 10 µM; actives 0.98% (n = 190,000);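 active means percentage of spot-positive cells more than 3 SD above its plate mean, without a fluorescence outlier flag or 80% toxicity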;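 further: spot-positive cell cutoff set from DMSO-treated cells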
# MT stabilizer: microtubule stabilizers in HeLa cells; HeLa tubulin immunostaining HCS, 24 h; share of cells brighter than vehicle mean+2SD; % tubulin-high responders, % at 10 µM; actives 0.83% (n = 200,000); AID 2205;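 active means plate Z-score above 3 for both tubulin-high and condensed-nucleus cell shares, with cell loss under 80%, at 10 µM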;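 further: anti alpha tubulin signal scored within the nucleus-defined area of each cell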
# Numbers without * were called inactive; i = inactive; . = no result shown; + = active, no number. Shown are actives, neighbours in structure and some others; about 2.1% of the full set was active somewhere.
SMILES,ABCB1 inh,bCat nuc transl,Arbovirus anti,ABCG2 inh,Autophagy HCS,MT stabilizer
CN(C)CCNc1oc(COc2ccc(-c3ccccc3)cc2)nc1C#N,0,1,-13,6,+,3
CN(CC(=O)N1CCc2ccccc21)S(=O)(=O)c1cccs1,0,.,3,3,i,1
O=C(O)CSC1c2ccccc2C(=O)N1c1ccccc1 (stereo not given),0,-2,4,-1,i,1
O=C(NCc1ccco1)NC1CCCCC1,0,1,0,0,i,3
CCOC(=O)Cn1c(=O)oc2ccc(C)cc21,0,0,1,7,i,2
O=C(CS(=O)(=O)Cc1ccccc1)Nc1nc2ccccc2s1,1,.,48*,6,i,8
O=C(N/N=C/C(Br)=C\c1ccccc1)c1n[nH]c2c1CCC2,0,.,-33,-1,+,15*
N#Cc1c(C(F)(F)F)cc(-c2cccs2)nc1SCc1ccc(Cl)nc1,2,-4,-14,12,i,4
O=C(O)CCCC(=O)Nc1nc2n(n1)C(c1ccc(F)cc1)CC(c1ccc(Cl)cc1)N2 (stereo not given),1,-3,39*,3,i,4
Nc1nc(SCC(=O)Nc2cc(C(F)(F)F)ccc2N2CCOCC2)n[nH]1,0,4,-3,1,i,3
COc1cnc(-c2ccccc2)nc1Oc1ccccc1C,0,-3,4,4,i,1
Cc1c(C(=O)Nc2ccc(Cl)cc2)c2ccccn2c1CCc1ccncc1,6,3,13,8,i,1
Cc1cc2nc(Cl)c(Cl)nc2cc1C,.,0,.,.,.,.
COc1ccc(OC)c(Nc2nc3nonc3nc2N2CCCCC2)c1,0,-1,-5,1,+,2
Cc1ccc(-c2nc3ccccc3o2)cc1NC(=O)c1ccc2c(c1)OCO2,0,.,-11,0,i,1
CCOc1ccc2nc(NC(=O)CSc3nc(-c4ccccc4)c(C#N)c(=O)[nH]3)sc2c1,-2,-1,62*,-4,i,6
COc1ccc2[nH]c3c(c2c1)CCNC3C1CC=C(C)CC1 (stereo not given),0,51*,-33,1,+,9.3*
CCOC(=O)C1=c2s/c(=C\c3ccncc3)c(=O)n2C(N)=C(C(=O)OC)C1c1ccncc1 (stereo not given),3,-2,25,2,i,5
COc1cccc(/C=N/NC(=O)c2csc(-n3nc(C)cc3C(F)(F)F)n2)c1,0,30,-6,6,i,43*
CC1CC1C(=O)Nc1nc(-c2ccc(Cl)s2)cs1 (stereo not given),0,-1,44*,1,i,2
Cc1ccc(C2=C(c3ccc([N+](=O)[O-])cc3)C(=O)OC2)cc1C,1,2,17,7,+,4
Cc1ccc(CCN2CC(C(=O)NCc3ccc4c(c3)OCO4)CC2=O)cc1 (stereo not given),.,-1,.,.,.,.
Nc1ccc(C(=O)n2c3ccccc3c3ccccc32)cc1,0,.,-12,2,i,45*
COC(=O)CSc1cc(C(=O)c2nccn2C)c2ccccc2n1,0,-4,8,1,i,1
COCc1nnc(NC(=O)c2ccc(S(=O)(=O)N(CC(C)C)CC(C)C)cc2)o1,0,2,-16,8,i,2
CCCCNc1cc(C)nc(NCc2ccccc2)n1,0,38,-40,0,+,10*
COc1ccc(C(=O)Nc2ccccc2C(=O)NC(C)C)cc1OC,1,.,-1,4,i,3
CC1=C(C#N)C(=O)NC(=O)/C1=C\c1ccc(-c2cc(C)c(C)cc2[N+](=O)[O-])o1,0,-2,34*,0,i,5
O=C(CC1Nc2ccccc2NC1=O)Nc1cc(Cl)cc(Cl)c1 (stereo not given),0,.,-18,0,i,3
O=C(Nc1ccccc1N(C(=O)c1ccco1)S(=O)(=O)c1cccs1)c1ccco1,0,.,-5,1,i,11*
